The RNAGym collection of RNA variant scans (doi:10.1126/science.aae0568)
This sample holds only a part of the variants without activity.

B1: tRNA (parent)
chain: GUUCCGUUGGCGUAAUGGUAACGCGUCUCCCUCCUAAGGAGAAGACUGCGGGUUCGAGUCCCGUACGGAACG

Variants of: B1
Assay: yeast fitness relative to wild type (ratio to wild type); higher = fitter; tRNA-Arg(CCU), competitive growth, 37 C, YPD
Summary of the method: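 Amplicons of the tRNA-Arg(CCU) gene were sequenced, 100-nucleotide paired-end, from the start population and from each end population of a pooled yeast competition. The competition, in six parallel replicates, lasted 24 hours in YPD at 37°C. Fitness relative to wild type was calculated from changes in genotype frequencies. Genotypes had to have ≥ 100 starting reads, and estimates < 0.5 were set to 0.5.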

Going from C11A C24G C34U C49A to C11G A14G U35A C66U, the yeast fitness rises from ≤ 0.5 to 0.535.

Going from C11A U13A A20G G68C A69C to C11A U28G C33A A45G A65U, the yeast fitness falls from 0.626 to ≤ 0.5.

First: C11A C34G A43G C46G
Second: C11A U13C C27A G63A
The yeast fitness of the first is higher: 0.708 for the first, ≤ 0.5 for the second.

Compared with C11A U19C, C11A C31A C66G A69U is lower in yeast fitness: 0.706 for the first, ≤ 0.5 for the second.

C11A U32A C33U U47A G63A and C11A C34G A65U cannot be ordered by yeast fitness: ≤ 0.5 for the first, ≤ 0.5 for the second.

C11A U19A G52A and C11G A20C C24U A36C U47A C66U cannot be ordered by yeast fitness: ≤ 0.5 for the first, ≤ 0.5 for the second.

C11A C34G U59G and C11A C31A G68C cannot be ordered by yeast fitness: ≤ 0.5 for the first, ≤ 0.5 for the second.

First: C11G A15G C22A U26A A40U C49U
Second: C11A U19C A21U A43U G58C C60A C66U
The yeast fitness of the first is lower: ≤ 0.5 for the first, 0.531 for the second.

Going from C11A C29G A57G to C11A G56A, the yeast fitness rises from ≤ 0.5 to 0.739.

C11A G56C and C11A C62A A70U cannot be ordered by yeast fitness: ≤ 0.5 for the first, ≤ 0.5 for the second.

Going from C11A C29A C46A A70G to C11A G12A G23A C33G A45C, the yeast fitness falls from 0.541 to ≤ 0.5.

First: C11A U19A C55A C61U
Second: C11G A15G C22A A37U A65C C66G
The yeast fitness of the first is higher: 0.605 for the first, ≤ 0.5 for the second.

First: C11A U16C U32G C49G C62U
Second: C11A G67A
The yeast fitness of the first is lower: ≤ 0.5 for the first, 0.555 for the second.

Compared with C11A G67C, C11A C27U C46G is lower in yeast fitness: 0.574 for the first, 0.524 for the second.

Compared with C11A G17A U35G U59C, C11A G17A U35G is lower in yeast fitness: 0.568 for the first, ≤ 0.5 for the second.

C11A G18A G68A and C11A C29G A57G C66A cannot be ordered by yeast fitness: ≤ 0.5 for the first, ≤ 0.5 for the second.

Compared with C11G A15G C33G A37G C60A, C11A U16C G18C A45C A57C G68A is lower in yeast fitness: 0.582 for the first, ≤ 0.5 for the second.

C11A U13A A20U G63A A65U and C11G A20C C24U A36C U47A G56C C60G cannot be ordered by yeast fitness: ≤ 0.5 for the first, ≤ 0.5 for the second.

C11A C27U G56C and C11G A14G G48A C55U C66U G68C A69U cannot be ordered by yeast fitness: ≤ 0.5 for the first, ≤ 0.5 for the second.

Going from C11A U35A G52A to C11A G25C U28A A40U, the yeast fitness rises from ≤ 0.5 to 0.752.

Compared with C11A C30U C49G G50A U64A, C11A U28G G44C is higher in yeast fitness: ≤ 0.5 for the first, 0.602 for the second.

C11A C24U U32A U35C C55G and C11G A15U C24G A40G A42U cannot be ordered by yeast fitness: ≤ 0.5 for the first, ≤ 0.5 for the second.

Going from C11G A14C C30U G67U to C11A C27A G67A, the yeast fitness rises from ≤ 0.5 to 0.626.

C11A U19A A42U A45C U47C C55U A69C and C11G A15C C29U G41C G52A cannot be ordered by yeast fitness: ≤ 0.5 for the first, ≤ 0.5 for the second.

First: C11G A14U A43U G52A G68C A69G
Second: C11A U28G C34U
The yeast fitness of the first is higher: 0.636 for the first, ≤ 0.5 for the second.

C11A C24G C30G C55G and C11A U13A A42U C55A cannot be ordered by yeast fitness: ≤ 0.5 for the first, ≤ 0.5 for the second.

Going from C11A U16G U53G to C11A C29G U54A, the yeast fitness rises from ≤ 0.5 to 0.69.

Going from C11G A20C to C11A U54A, the yeast fitness falls from 0.615 to 0.602.

Going from C11A U54C to C11A C27G U35A A43U U54C A65G G68A, the yeast fitness falls from 0.596 to ≤ 0.5.

C11A U59C C60A U64A and C11A C29U C31G G58C cannot be ordered by yeast fitness: ≤ 0.5 for the first, ≤ 0.5 for the second.

Going from C11A U13G C27G to C11A U16A, the yeast fitness rises from ≤ 0.5 to 0.58.

C11A U35A A37U and C11A U47C G52C cannot be ordered by yeast fitness: ≤ 0.5 for the first, ≤ 0.5 for the second.

C11A C33U C49U C61U and C11A G18A A36U G41C C55U U64C cannot be ordered by yeast fitness: ≤ 0.5 for the first, ≤ 0.5 for the second.

Going from C11A U16C U32G C49G C55A C66G A70C to C11A G44A G48A, the yeast fitness rises from ≤ 0.5 to 0.68.

C11A C33G A43C G68A A70G and C11A U28G C33A A42C A65U cannot be ordered by yeast fitness: ≤ 0.5 for the first, ≤ 0.5 for the second.

C11A U16G C33U and C11A G41A A45U G56C cannot be ordered by yeast fitness: ≤ 0.5 for the first, ≤ 0.5 for the second.

C11A U13A C29A G48A C66U and C11A U59G G63C cannot be ordered by yeast fitness: ≤ 0.5 for the first, ≤ 0.5 for the second.

C11A C30U A43C G67U and C11G A14U C24A C60A cannot be ordered by yeast fitness: ≤ 0.5 for the first, ≤ 0.5 for the second.

C11A U19G A36G C62A A69C and C11A C27U C33U U35C C61G A65G cannot be ordered by yeast fitness: ≤ 0.5 for the first, ≤ 0.5 for the second.

C11A C27U C61G and C11A G58A G68U cannot be ordered by yeast fitness: ≤ 0.5 for the first, ≤ 0.5 for the second.

Going from C11A G58A G68A to C11A C62G A69U, the yeast fitness falls from 0.621 to ≤ 0.5.

First: C11A C31U
Second: C11A C31A
The yeast fitness of the first is higher: 0.664 for the first, 0.524 for the second.

C11G A15C U47G and C11A U16C U28C U32G C49G C55A cannot be ordered by yeast fitness: ≤ 0.5 for the first, ≤ 0.5 for the second.

Compared with C11A C46A, C11A C46G is lower in yeast fitness: 0.745 for the first, 0.651 for the second.

Going from C11G A14C C30G A45G A57G to C11A U16C U32G, the yeast fitness rises from ≤ 0.5 to 0.523.

Going from C11A C31A C61A to C11A C27G G67C, the yeast fitness falls from 0.563 to ≤ 0.5.

Compared with C11A C49G A69U, C11A C24U C31U C61U G67A is lower in yeast fitness: 0.585 for the first, ≤ 0.5 for the second.

C11G A20C A42C A57U and C11G A20C C24G G63A C66U cannot be ordered by yeast fitness: ≤ 0.5 for the first, ≤ 0.5 for the second.

Compared with C11A U53G, C11A U16C U32G U64G is lower in yeast fitness: 0.577 for the first, ≤ 0.5 for the second.

C11G A20C C24U A36C C66U G67A and C11A C29G A65U G68A cannot be ordered by yeast fitness: ≤ 0.5 for the first, ≤ 0.5 for the second.

C11A G12A A20C C29U and C11A C29U C33U cannot be ordered by yeast fitness: ≤ 0.5 for the first, ≤ 0.5 for the second.

First: C11A C49A C61G
Second: C11A C27G C61A
The yeast fitness of the first is higher: 0.53 for the first, ≤ 0.5 for the second.

Going from C11A C49G to C11A C49U, the yeast fitness falls from 0.782 to 0.658.

C11A G25C C46U G50A and C11A C31G C60U cannot be ordered by yeast fitness: ≤ 0.5 for the first, ≤ 0.5 for the second.

Going from C11G A15G U26A U32A G38A A40C G58A to C11G A15G U26A U32A G38A A40C, the yeast fitness rises from ≤ 0.5 to 0.546.

First: C11A U54C A57U
Second: C11A C46U C62A A65C
The yeast fitness of the first is higher: 0.565 for the first, ≤ 0.5 for the second.

Compared with C11A C31A U53A, C11A C27U C49A is higher in yeast fitness: ≤ 0.5 for the first, 0.752 for the second.

C11G A15U C55U and C11A C61G A65C A70C cannot be ordered by yeast fitness: ≤ 0.5 for the first, ≤ 0.5 for the second.

Compared with C11A U19G A36G U54C A65U, C11G A20C C24G A37G is higher in yeast fitness: 0.538 for the first, 0.542 for the second.

First: C11A C34U
Second: C11A U64C
The yeast fitness of the first is lower: 0.552 for the first, 0.638 for the second.

C11A C31U A65U and C11A G25C C29U C49U cannot be ordered by yeast fitness: ≤ 0.5 for the first, ≤ 0.5 for the second.

C11G A14C G18C C29G C49U A65C and C11A U13C A14G G44C C46A C49G cannot be ordered by yeast fitness: ≤ 0.5 for the first, ≤ 0.5 for the second.

Compared with C11A G23C G52C, C11A U16C U32G C49U G56A A65C is lower in yeast fitness: 0.57 for the first, ≤ 0.5 for the second.

Going from C11A C61G A65C to C11A G17U A20G C31A, the yeast fitness falls from 0.567 to ≤ 0.5.

C11G A15U C31A G58C A70C and C11A C30A G52C A65G cannot be ordered by yeast fitness: ≤ 0.5 for the first, ≤ 0.5 for the second.

C11A U16C G18C A45C A57C G68C A69G and C11A C24G C34G cannot be ordered by yeast fitness: ≤ 0.5 for the first, ≤ 0.5 for the second.

Compared with C11A G41A A57C, C11G A14U G17A A36G G41A is higher in yeast fitness: ≤ 0.5 for the first, 0.582 for the second.

First: C11A G18C C27A G48A U54C
Second: C11G A20C A42C C49U A57U
The yeast fitness of the first is higher: 0.76 for the first, ≤ 0.5 for the second.

Compared with C11A C33U C60G, C11A G18A C27U C34G A42C is lower in yeast fitness: 0.531 for the first, ≤ 0.5 for the second.

C11A C31U C34U G58C C60U C62U G63C and C11A C24G C34G A36G cannot be ordered by yeast fitness: ≤ 0.5 for the first, ≤ 0.5 for the second.

Going from C11A G25C A57U to C11A U35A, the yeast fitness rises from 0.513 to 0.535.

Going from C11A C29A A42G to C11A G51C, the yeast fitness rises from ≤ 0.5 to 0.585.

Going from C11A G52C C61G to C11A C31G A42U, the yeast fitness falls from 0.618 to 0.537.

C11A G25A U53A and C11A C30G C31U U32C A42G G52A cannot be ordered by yeast fitness: ≤ 0.5 for the first, ≤ 0.5 for the second.

C11A C27U A36G C49A and C11A C27A C55U G63A G67C cannot be ordered by yeast fitness: ≤ 0.5 for the first, ≤ 0.5 for the second.

Going from C11A U26A to C11G A15G A45C C46A A65C, the yeast fitness falls from 0.687 to ≤ 0.5.

C11A C30U G56A A69C and C11G A20C C55A G67C cannot be ordered by yeast fitness: ≤ 0.5 for the first, ≤ 0.5 for the second.

First: C11A U13A A14U G23C A69U
Second: C11A C24U C34A A37U C62A C66A
The yeast fitness of the first is lower: ≤ 0.5 for the first, 0.599 for the second.

Compared with C11A C29U A43C, C11A G17A C62U C66U is lower in yeast fitness: 0.599 for the first, ≤ 0.5 for the second.

C11A G12C C33U A43C and C11A U13G C34G A43U C61G cannot be ordered by yeast fitness: ≤ 0.5 for the first, ≤ 0.5 for the second.

Compared with C11G A14U C24A A57C, C11A C27G G68A is lower in yeast fitness: 0.572 for the first, ≤ 0.5 for the second.

First: C11A G25C U26C C29U A65C A70U
Second: C11G A14U A21U A69U
The yeast fitness of the first is higher: 0.558 for the first, ≤ 0.5 for the second.

C11A G38A A40U G50C C60G A70G and C11A U28C A42G A43U C46U C62U cannot be ordered by yeast fitness: ≤ 0.5 for the first, ≤ 0.5 for the second.

C11A G41C gave a yeast fitness of 0.714.
